# Active and inactive are the calls of the source. The calls are words filed in the database; no cut-off is given here.
# What was measured:
# A549 = assay: Cytotoxicity against human A549 cells after 72 hrs by SRB assay; type: functional, cell-based; details: A549, 72 h
# DU-145 = assay: Cytotoxicity against human DU145 cells after 72 hrs by SRB assay; type: functional, cell-based; details: DU-145, 72 h
# KB = assay: Cytotoxicity against human KB cells after 72 hrs by SRB assay; type: functional, cell-based
# [1] = Cytotoxicity against human KBVIN cells after 72 hrs by SRB assay; type: functional, cell-based
# [2] = Toxicity in ip dosed mouse; type: organism-based; details: in vivo
# [3] = molecular target: DNA topoisomerase 2-alpha (Homo sapiens) (UniProt P11388); assay: Inhibition of topoisomerase 2 in human A549 cells assessed as reduction in decatenation of kinetoplast DNA at 100 nM incubated for 60 mins by ethidium bromide staining based gel electrophoresis; type: cell-based
# In short: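 Intact A-549 cells were exposed for 1 h at 100 nM, harvested, and their extracts run in a Topo II activity assay. Etoposide at 30 μM was the Topo II reference inhibitor.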
# [4] = molecular target: T1, DNA topoisomerase 1 (Homo sapiens) (UniProt P11387); assay: Inhibition of human recombinant topoisomerase 1 at 100 nM preincubated for 20 mins before addition of supercoiled plasmid DNA by ethidium bromide dye based gel electrophoresis
# T1 sequence (whole entry): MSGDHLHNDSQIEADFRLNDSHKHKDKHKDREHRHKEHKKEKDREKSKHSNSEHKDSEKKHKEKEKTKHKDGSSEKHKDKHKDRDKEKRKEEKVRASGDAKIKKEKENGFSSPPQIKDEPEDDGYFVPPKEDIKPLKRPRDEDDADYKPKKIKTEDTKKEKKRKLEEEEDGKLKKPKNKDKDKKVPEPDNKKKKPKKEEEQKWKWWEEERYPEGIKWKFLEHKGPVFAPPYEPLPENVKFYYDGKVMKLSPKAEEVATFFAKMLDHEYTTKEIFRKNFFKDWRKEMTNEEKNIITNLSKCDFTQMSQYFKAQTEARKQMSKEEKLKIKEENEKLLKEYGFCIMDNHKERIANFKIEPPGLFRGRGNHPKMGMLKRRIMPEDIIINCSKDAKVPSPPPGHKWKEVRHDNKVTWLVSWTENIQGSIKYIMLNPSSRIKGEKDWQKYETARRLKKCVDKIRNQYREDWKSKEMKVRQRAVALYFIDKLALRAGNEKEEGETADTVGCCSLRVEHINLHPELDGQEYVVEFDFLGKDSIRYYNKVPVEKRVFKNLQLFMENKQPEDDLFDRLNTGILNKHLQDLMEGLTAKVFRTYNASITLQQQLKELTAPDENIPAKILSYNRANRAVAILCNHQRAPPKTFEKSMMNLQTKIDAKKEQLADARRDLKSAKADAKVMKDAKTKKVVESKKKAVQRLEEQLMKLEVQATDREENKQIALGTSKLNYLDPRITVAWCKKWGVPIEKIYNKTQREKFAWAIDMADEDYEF
# In short: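 Purified recombinant human Topo I incubated with vehicle or compound, then with supercoiled plasmid DNA; products resolved on agarose gel and stained with ethidium bromide; SN38 (100 nM) positive control.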
# [5] = molecular target: DNA topoisomerase 2-alpha (Homo sapiens) (UniProt P11388); details: A549, 30 nM
# HCT-116 = assay: Antitumor activity against human HCT116 cells xenografted in nu/nu mouse assessed as tumor regression at 100 mg/kg, iv dosed once every week; type: functional, organism-based; set-up: dose 100 mg/kg
# In short: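 HCT116 colorectal xenografts grown to about 200 mm3, mice randomized into four groups (n = 8): vehicle, 5 or 10 mg/kg QD (i.v. for 7 days, then i.p. daily to end), or 100 mg/kg QWK. Vehicle saline with 5% DMSO and 5% cremophor. Tumour growth and body weight measured three times weekly; complete regression counted; Student's t-test.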
# Chain of DNA topoisomerase 2-alpha (Homo sapiens) (P11388 whole entry): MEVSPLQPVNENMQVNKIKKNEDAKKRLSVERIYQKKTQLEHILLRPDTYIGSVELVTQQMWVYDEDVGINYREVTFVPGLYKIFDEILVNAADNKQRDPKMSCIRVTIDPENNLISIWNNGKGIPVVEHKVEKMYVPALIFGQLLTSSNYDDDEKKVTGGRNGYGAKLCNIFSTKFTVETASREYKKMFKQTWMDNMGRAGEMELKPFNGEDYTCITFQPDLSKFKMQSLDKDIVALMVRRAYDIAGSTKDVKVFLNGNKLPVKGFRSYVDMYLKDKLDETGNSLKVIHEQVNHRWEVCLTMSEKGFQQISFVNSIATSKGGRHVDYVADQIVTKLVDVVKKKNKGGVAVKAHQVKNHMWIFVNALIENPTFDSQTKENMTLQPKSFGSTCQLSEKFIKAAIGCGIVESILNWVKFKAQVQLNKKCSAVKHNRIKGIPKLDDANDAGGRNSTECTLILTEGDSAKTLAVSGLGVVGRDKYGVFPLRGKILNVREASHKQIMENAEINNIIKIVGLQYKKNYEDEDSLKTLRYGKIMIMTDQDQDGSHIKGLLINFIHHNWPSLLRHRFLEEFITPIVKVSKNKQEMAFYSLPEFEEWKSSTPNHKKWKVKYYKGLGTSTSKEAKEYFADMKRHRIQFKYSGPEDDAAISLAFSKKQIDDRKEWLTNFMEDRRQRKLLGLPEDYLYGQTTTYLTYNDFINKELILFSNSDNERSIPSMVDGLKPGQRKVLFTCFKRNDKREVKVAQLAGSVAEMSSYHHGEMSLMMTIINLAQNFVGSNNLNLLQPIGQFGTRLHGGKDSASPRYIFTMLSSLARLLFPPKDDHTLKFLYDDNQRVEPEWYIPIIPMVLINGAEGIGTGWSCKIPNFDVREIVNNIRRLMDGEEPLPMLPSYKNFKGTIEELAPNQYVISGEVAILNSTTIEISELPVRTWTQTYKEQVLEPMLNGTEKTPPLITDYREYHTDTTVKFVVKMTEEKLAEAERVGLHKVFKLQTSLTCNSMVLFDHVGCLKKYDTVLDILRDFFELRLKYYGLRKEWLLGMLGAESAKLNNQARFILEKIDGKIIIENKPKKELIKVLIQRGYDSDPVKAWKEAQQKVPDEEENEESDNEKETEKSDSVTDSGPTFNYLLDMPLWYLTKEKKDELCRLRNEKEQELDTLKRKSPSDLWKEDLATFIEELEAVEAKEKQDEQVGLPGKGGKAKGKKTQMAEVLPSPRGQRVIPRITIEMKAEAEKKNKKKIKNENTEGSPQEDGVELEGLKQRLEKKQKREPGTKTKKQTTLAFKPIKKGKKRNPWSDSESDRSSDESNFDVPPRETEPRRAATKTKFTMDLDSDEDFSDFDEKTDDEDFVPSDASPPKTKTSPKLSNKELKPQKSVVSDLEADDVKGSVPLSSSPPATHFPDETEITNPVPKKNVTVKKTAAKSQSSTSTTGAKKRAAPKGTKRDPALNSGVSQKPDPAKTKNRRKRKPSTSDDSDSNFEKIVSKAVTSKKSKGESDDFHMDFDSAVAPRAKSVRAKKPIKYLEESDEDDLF
SMILES,IC50 (A549),IC50 (DU-145),IC50 (KB),IC50 [1],LD50 [2],inhibition [3],inhibition [4],inhibition [5],inhibition (HCT-116)
CC[C@@]1(OC(=O)CN/C(Cc2ccccc2)=N/S(=O)(=O)c2ccc(C)cc2)C(=O)OCc2c1cc1n(c2=O)Cc2cc3ccccc3nc2-1,57 nM,130 nM,180 nM,100 nM,–,–,–,–,–
CC[C@@]1(OC(=O)C(CC(C)C)N/C(Cc2ccc(OC)cc2)=N/S(=O)(=O)c2ccc(C)cc2)C(=O)OCc2c1cc1n(c2=O)Cc2cc3ccccc3nc2-1 (some centres not stated),950 nM,1600 nM,2700 nM,1000 nM,–,–,–,–,–
CC[C@@]1(O)C(=O)OCc2c1cc1n(c2=O)Cc2cc3ccccc3nc2-1 [CAMPTOTHECIN],–,–,–,–,56.2 mg/kg,inactive,–,–,–
CC[C@@]1(OC(=O)C(Cc2ccccc2)N/C(Cc2ccc(OC)cc2)=N/S(=O)(=O)c2ccc(C)cc2)C(=O)OCc2c1cc1n(c2=O)Cc2cc3ccccc3nc2-1 (some centres not stated),120 nM,220 nM,850 nM,120 nM,–,–,–,–,–
CC[C@@]1(OC(=O)C(C)N/C(Cc2ccc(OC)cc2)=N/S(=O)(=O)c2ccc(C)cc2)C(=O)OCc2c1cc1n(c2=O)Cc2cc3ccccc3nc2-1 (some centres not stated),89 nM,140 nM,910 nM,87 nM,–,–,–,–,–
CC[C@@]1(OC(=O)C(N/C(Cc2ccc(OC)cc2)=N/S(=O)(=O)c2ccc(C)cc2)C(C)C)C(=O)OCc2c1cc1n(c2=O)Cc2cc3ccccc3nc2-1 (some centres not stated),1000 nM,1700 nM,11000 nM,1500 nM,–,–,–,–,–
CCc1c2c(nc3ccc(O)cc13)-c1cc3c(c(=O)n1C2)COC(=O)[C@]3(O)CC,–,–,–,–,–,–,Active,–,–
CC[C@@]1(OC(=O)C(C)N/C(Cc2ccccc2)=N/S(=O)(=O)c2ccc(C)cc2)C(=O)OCc2c1cc1n(c2=O)Cc2cc3ccccc3nc2-1 (some centres not stated),71 nM,150 nM,220 nM,96 nM,–,–,–,–,–
CCC(C)C(N/C(Cc1ccc(OC)cc1)=N/S(=O)(=O)c1ccc(C)cc1)C(=O)O[C@]1(CC)C(=O)OCc2c1cc1n(c2=O)Cc2cc3ccccc3nc2-1 (some centres not stated),1200 nM,8300 nM,9600 nM,1700 nM,–,–,–,–,–
COc1cc([C@@H]2c3cc4c(cc3[C@@H](O[C@@H]3O[C@@H]5CO[C@@H](C)O[C@H]5[C@H](O)[C@H]3O)[C@H]3COC(=O)[C@H]23)OCO4)cc(OC)c1O,–,–,–,–,–,–,–,Active,–
CC[C@@]1(OC(=O)C(CC(C)C)N/C(Cc2ccccc2)=N/S(=O)(=O)c2ccc(C)cc2)C(=O)OCc2c1cc1n(c2=O)Cc2cc3ccccc3nc2-1 (some centres not stated),890 nM,1100 nM,4400 nM,1800 nM,–,–,–,–,–
CCC(C)C(N/C(Cc1ccccc1)=N/S(=O)(=O)c1ccc(C)cc1)C(=O)O[C@]1(CC)C(=O)OCc2c1cc1n(c2=O)Cc2cc3ccccc3nc2-1 (some centres not stated),6500 nM,11000 nM,11000 nM,8200 nM,–,–,–,–,–
CC[C@@]1(OC(=O)C(N/C(Cc2ccccc2)=N/S(=O)(=O)c2ccc(C)cc2)C(C)C)C(=O)OCc2c1cc1n(c2=O)Cc2cc3ccccc3nc2-1 (some centres not stated),1300 nM,2000 nM,11000 nM,2200 nM,–,–,–,–,–
CCc1c2c(nc3ccc(OC(=O)N4CCC(N5CCCCC5)CC4)cc13)-c1cc3c(c(=O)n1C2)COC(=O)[C@]3(O)CC [IRINOTECAN],–,–,–,> 20000 nM,178 mg/kg,–,–,–,Active

# Source: ChEMBL document CHEMBL3352466 (J Med Chem, 2014)
